The values that follow come from ChEMBL document CHEMBL5036367, “The BASHY Platform Enables the Assembly of a Fluorescent Bortezomib-GV1001 Conjugate” (ACS Med Chem Lett, 2022).

Molecules are shown by their SMILES.

The test system of data set [1] is HeLa. Nature of the data set: Cytotoxicity against human HeLa cells assessed as reduction in cell viability incubated for 24 hrs by MTT assay. Format: functional, cell-based. For orientation: Tetrazolium dyes change colour on reduction, which living cells bring about.
In data set [2] the test system is HeLa. Nature of the data set: Cytotoxicity against oleic acid-induced human HeLa cells assessed as reduction in cell viability incubated for 24 hrs by MTT assay. Format: functional, cell-based.
For data set [3], the system named is HT-29. Nature of the data set: Cytotoxicity against human HT-29 cells assessed as reduction in cell viability incubated for 24 hrs by MTT assay. The conditions noted are these: HT-29, 24 h. Format: functional, cell-based.
The nature of data set [4]: Drug uptake in lysosomes of human HT-29 cells assessed as accumulation in lipid droplets by LysoTracker Red and Nile red staining based confocal microscopic analysis. The class given is ADME, cell-based. An outline of the steps: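 HT-29 cells were imaged by confocal fluorescence microscopy using the compound's own fluorescence. Co-staining was with LysoTracker Deep Red for lysosomes and Nile Red for lipid droplets. Colocalization was expressed as the Pearson's correlation coefficient.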

Data set [5] is described as follows: Stability of compound in ammonium acetate assessed as half life at pH 7. Format: physicochemical.

For the molecule `CC(C)C[C@H](NC(=O)[C@H](Cc1ccccc1)NC(=O)c1cnccn1)B(O)O` [BORTEZOMIB], the IC50 in data set [1] is 20 nM; in data set [2], over 200 nM; in data set [3] it was 3.2 nM.
Consider `COc1ccc2c(c1)O[B-]1([C@H](CC(C)C)NC(=O)[C@@H](Cc3ccccc3)NC(=O)c3cnccn3)OC(=O)C(c3ccccc3)=N[N+]1=C2c1ccccc1` (stereo partly specified), for which the IC50 in data set [3] was found to be 450 nM.
For the molecule `COc1cccc2c1C(=O)c1c(O)c3c(c(O)c1C2=O)C[C@@](O)(C(=O)CO)C[C@@H]3O[C@H]1C[C@H](N)[C@H](O)[C@H](C)O1` [DOXORUBICIN], the IC50 is 90 nM in data set [1] and over 1000 nM in data set [2].
As for `CCC1=[N+]2N=C(c3ccccc3)C(=O)O[B-]2([C@H](CC(C)C)NC(=O)[C@@H](Cc2ccccc2)NC(=O)c2cnccn2)Oc2cc(OC)ccc21` (stereo partly specified), in data set [4], the Drug uptake result was “Active”. Besides, the IC50 in data set [1] is 134 nM; in data set [2], over 200 nM; in data set [3], 19.5 nM. The half-life in data set [5] was 13 h.
Turning to `CCC1=[N+]2N=C(c3ccccc3)C(=O)O[B-]2(c2ccccc2)Oc2cc(OC)ccc21` (stereo unspecified), in data set [4], the Drug uptake result is listed as “Active”.
On to `CC[C@H](C)[C@H](NC(=O)[C@H](Cc1ccccc1)NC(=O)[C@H](CCCNC(=N)N)NC(=O)[C@H](CC(C)C)NC(=O)[C@H](CCCNC(=N)N)NC(=O)[C@H](CO)NC(=O)[C@@H](NC(=O)[C@H](CC(C)C)NC(=O)[C@H](CC(C)C)NC(=O)[C@H](C)NC(=O)[C@@H]1CCCN1C(=O)[C@H](CCCNC(=N)N)NC(=O)[C@H](C)NC(=O)[C@@H](N)CCC(=O)O)[C@@H](C)O)C(=O)N1CCC[C@H]1C(=O)N[C@@H](CCCCN)C(=O)N[C@H](CSC1CC(=O)N(CCC(=O)NCCOCCOCCOCCOCCC(=O)NCCC(=O)N2Cc3ccccc3-c3c(nnn3CCOCCOCCOCCOc3ccc4c(c3)O[B-]3([C@@H](CC(C)C)NC(=O)[C@@H](Cc5ccccc5)NC(=O)c5cnccn5)OC(=O)C(c5ccccc5)=N[N+]3=C4c3ccccc3)-c3ccccc32)C1=O)C(=O)O` (stereo partly specified), for which the Drug uptake result in data set [4] is recorded as “Not Active”. Further, in data set [3], the IC50 is 100 nM.
As for `CCc1c2c(nc3ccc(O)cc13)-c1cc3c(c(=O)n1C2)COC(=O)[C@]3(O)CC` [7-ETHYL-10-HYDROXYCAMPTOTHECIN], the values for the IC50 in data set [1] and in data set [2] were 349 nM and over 1000 nM, respectively.

Broadly, the IC50 is the point on the concentration scale where inhibition reaches its midpoint. For orientation: half-life means the time needed for the level to fall by half in the phase considered.
